# Screening results from PubChem BioAssay.
# PvdQ inh = blocks Pseudomonas aeruginosa PvdQ acylase activity | purified PvdQ acylase, fluorescence plate reader | inhibition, % at 10 µM | hit rate 0.063% among 340,000 | AID 488965; in the data active means inhibition above about 30%, passing the limit was not always enough;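 further: 0% = vehicle neutral wells and 100% = reference inhibitor wells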
# XBP1 UPR activ = activators of adaptive arm of unfolded protein response (XBP1); hit rate 0.33% among 330,000; activation, % at 20 µM; CHO-XBP1 luciferase reporter, IRE1-XBP1 UPR activation, luminescence; percent of tunicamycin response, DMSO as zero;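 active means versus positive control, 20 µM dose yields 30% or more activation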;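 further: 100% = tunicamycin at 10 µg/mL and 0% = DMSO only wells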
#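 Material – CHO cell line with stable XBP1 luciferase reporter · Buffer or medium – F12 plus 10% FBS · Compound – single point, 20 µM final compound, 1% DMSO · Schedule – 16-18 h cell attachment at 37 °C, then 6 h compound exposure · Signal – Steady-Glo luminescence read · Benchmarks – high control tunicamycin 10 µg/mL final, low control DMSO vehicle only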
# CHOP inhibitor = inhibitors of CHOP induction in ER stress response. CHO-K1 CHOP-promoter luciferase, tunicamycin-induced, 15-18 h. inhibition, % at 10 µM. hit rate 3.8% among 220,000. AID 2732;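 active means compounds that reduced the stress-induced luciferase reporter signal by more than about 70% of percent inhibition, limit read from the data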;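 further: 0% = tunicamycin plus vehicle and 100% = wells without tunicamycin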
# UPR CHOP act = activators of apoptotic arm of unfolded protein response (CHOP). CHO-CHOP luciferase reporter, UPR activation, luminescence; percent of tunicamycin response over DMSO baseline. AID 449763. activation, % at 10 µM. hit rate 0.34% among 330,000;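 active means at 10 µM dose, activation of 40% or more, normalized to positive control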;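 further: 100% = tunicamycin at 10 µg/mL and 0% = DMSO alone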
#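 System: CHO-CHOP luciferase reporter cell line; amount: 500 cells/well; buffer or medium: F12 medium containing 10% fetal bovine serum; incubation: 6 h compound exposure at 37 °C after overnight seeding; measured by: luciferase luminescence after 10 min with Steady-Glo reagent; evaluation: % reporter activation, DMSO baseline versus tunicamycin full activation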
# UPR XBP1 confirm = confirmation of adaptive unfolded protein response (XBP1) activators; shares compounds with XBP1 UPR activ; CHO-XBP1 IRE1-XBP1 luciferase reporter, luminescence; activation, % at 20 µM; hit rate 63% among 1,000;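 active means reporter signal at least 30% of the positive control's activation in two or more of four replicate wells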;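 further: plate controls were DMSO negative control for no effect and tunicamycin 10 µg/mL positive control for full effect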
# Numbers without * were called inactive; . = not tested or not shown. Many of the other results were omitted from the sample, so hits are more common in it than they were.
SMILES,PvdQ inh,XBP1 UPR activ,CHOP inhibitor,UPR CHOP act,UPR XBP1 confirm
CC(=O)Nc1ccc(S(=O)(=O)N2CCN(c3cc4c(cc3[N+](=O)[O-])n(C)c(=O)n4C)CC2)cc1,-11,0,9,0,.
CN(C)CCCNC(=O)c1ccc(-c2nc(-c3ccc(Cl)cc3)cs2)cc1,-9,82*,-65,9,159*
COc1cc(C(=O)N/N=C/c2ccsc2C)cc(OC)c1OC,8,30*,-59,-1,17
COc1ccc(/C=N/Nc2nnc(-c3ccccc3)c(=O)[nH]2)cc1,-3,49*,-73,31,73*
Oc1cc(-c2ccc(N3CCCCC3)nc2)cc2cccnc12,-4,56*,.,7,52*
C#CCOCCOCCOCCNc1nc(N2CCN(C(=O)CCCCCCCCCCNC(=O)[C@H](CCCCN)n3cc(C[C@@H](C)CC)nn3)CC2)nc(N2CCN(C(=O)CCCCCCCCCCNC(=O)[C@H](CCCN=C(N)N)n3cc(C[C@@H](C)CC)nn3)CC2)n1,-15,31*,.,12,29*
CC(C)(C)c1csc(NC(=O)c2ccc(Cl)s2)n1,-9,30*,73*,7,33*
CC(C)NS(=O)(=O)c1ccc(Oc2ncc(C(F)(F)F)cc2Cl)cc1,-13,-2,38,6,.
Cc1cccc2sc(NC(=O)CSc3nc4ccccc4o3)nc12,0,-4,68,-1,.
Cc1csc2nc(COC(=O)c3ccc(Cl)c([N+](=O)[O-])c3)cc(=O)n12,10,71*,.,17,3
O=C(O)c1ccc(Cn2cnc3c(=O)[nH]cnc32)cc1,-13,.,.,.,.
Cn1cc(/C=C(\C#N)C(=O)Nc2cccc([N+](=O)[O-])c2)c2ccccc21,1,79*,-36,26,73*
COc1cc(NC(=O)c2cccs2)ccc1NC(=O)c1cc2ccccc2o1,-7,69*,91*,38,37*
Nc1ccc(S(=O)(=O)N2CCc3ccccc32)cc1,-6,-3,.,0,.
c1ccc(-c2sc3ccccc3c2-c2ccc(OCCN3CCCC3)cc2)cc1,-10,32*,.,3,19
COc1ccc(CCNC(=O)COc2ccc(S(=O)(=O)NC3CCCCC3)cc2Cl)cc1,-26,-1,59,1,.
CC(C)c1ccc2oc(=O)cc(CN3CCOCC3)c2c1,-19,-3,.,0,.
CCOC(=O)N/N=C/c1c(C)nn(-c2ccccc2Cl)c1Cl,3,6,15,5,.
N/C(=N\c1nc(CSc2ccccn2)cc(=O)[nH]1)Nc1ccc(Cl)cc1Cl,-6,32*,18,-3,32*
Cn1nc(C(F)(F)F)c(/C=N/OC(=O)c2ccccc2)c1SCc1ccc(Cl)cc1,-11,48*,57,12,90*
N#CCSc1ccccc1NC(=O)CN1C(=O)C(=O)N(Cc2ccccc2)C1=O,-1,1,.,1,.
COc1ccc(C(=O)N/N=C/c2ccccc2OC(=O)c2ccccc2)cc1,5,51*,.,2,30
COCCN(C(=O)CSc1nc2ccc(OC)cc2[nH]1)c1c(N)n(Cc2ccccc2)c(=O)[nH]c1=O,-24,-2,.,0,.
COc1ccc(N(C(=O)Cn2nnc(-c3ccccc3F)n2)C(C(=O)NCC2CCCO2)c2ccc(Cl)cc2)cc1 (centres undefined),6,41*,-20,4,3
Cc1ccc(/C=C/c2nc3ccccc3s2)s1,-11,-5,28,-7,.
Cc1cc(-n2c(SCC(=O)Nc3ccc(Br)cc3)nc3n[nH]c(C)c3c2=N)ccc1Cl,-5,36*,.,5,20
O=C(COc1ccc(Br)cc1Cl)NC(=O)Nc1ccc2c(c1)OCCO2,-9,-1,-24,1,.
O=C(COC(=O)c1ccc2[nH]c3c(c2c1)CCCC3)Nc1ccccc1Cl,-14,52*,-29,-2,66*
Cc1cccc(C=NOCCc2ccccc2)n1,-5,.,.,.,.
CCN(CC)CCCn1c2c(c(SCC(=O)Nc3ccc4c(c3)OCCO4)nc1=O)CCC2,-10,-2,.,0,.
